Experiments:
[1] = molecular target: RAC-alpha serine/threonine-protein kinase (Homo sapiens) (UniProt P31749); test: Inhibition of PKBalpha assessed as residual enzyme activity at 10 uM relative to untreated control
How it was run: (§1)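 Radiometric filter-binding assay at 21 °C for 30 min. Mix: 50 mM Tris/HCl pH 7.5, 0.1 mM EGTA, 0.1% 2-mercaptoethanol, 10 mM Mg acetate and [γ-33P]ATP (800 cpm/pmol) at 5 µM. Stopped with orthophosphoric acid and spotted on P81. Compound at 10 µM; activity given as % remaining versus no-inhibitor control, duplicates. Kinases human full-length unless noted.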

[2] = molecular target: T1, Serine/threonine-protein kinase Chk1 (Homo sapiens) (UniProt O14757); test: Inhibition of CHK1 assessed as residual enzyme activity at 10 uM relative to untreated control
T1 sequence (whole entry): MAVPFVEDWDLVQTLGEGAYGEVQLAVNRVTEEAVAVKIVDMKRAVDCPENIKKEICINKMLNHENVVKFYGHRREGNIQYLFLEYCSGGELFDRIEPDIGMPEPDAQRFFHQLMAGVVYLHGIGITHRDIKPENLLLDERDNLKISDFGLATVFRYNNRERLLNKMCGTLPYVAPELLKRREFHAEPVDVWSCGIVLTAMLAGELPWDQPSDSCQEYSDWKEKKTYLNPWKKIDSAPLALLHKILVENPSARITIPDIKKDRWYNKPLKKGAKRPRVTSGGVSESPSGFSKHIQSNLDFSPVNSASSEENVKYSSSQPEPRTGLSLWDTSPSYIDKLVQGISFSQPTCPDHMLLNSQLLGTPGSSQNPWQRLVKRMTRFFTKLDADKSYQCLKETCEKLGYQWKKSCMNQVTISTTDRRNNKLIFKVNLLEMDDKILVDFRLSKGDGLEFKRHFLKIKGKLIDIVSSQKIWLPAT
How it was run: (§2)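 Kinases of human origin, except CK1δ, which is rat. Run in 50 mM Tris/HCl pH 7.5, 0.1 mM EGTA, 0.1% 2-mercaptoethanol and 10 mM Mg acetate, with [γ-33P]ATP at 20 µM, 30 min at 21 °C. Acid-stopped and captured on P81 filters. Compound tested at 10 µM; residual % of uninhibited control, duplicate determinations.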

[3] = molecular target: Calcium/calmodulin-dependent protein kinase type 1 (Homo sapiens) (UniProt Q14012); test: Inhibition of CaMK1 assessed as residual enzyme activity at 10 uM relative to untreated control
[4] = molecular target: Serine/threonine-protein kinase PLK1 (Homo sapiens) (UniProt P53350); test: Inhibition of PLK1 assessed as residual enzyme activity at 10 uM relative to untreated control
How it was run: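 30 min at 21 °C in the presence of 10 µM inhibitor. Incorporation read after P81 filter capture. Reported as % activity remaining relative to control, duplicates.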

[5] = molecular target: T2, Mitogen-activated protein kinase 15 (Homo sapiens) (UniProt Q8TD08); test: Inhibition of ERK8 assessed as residual enzyme activity at 10 uM relative to untreated control; how it was run: as §1
T2 sequence (whole entry): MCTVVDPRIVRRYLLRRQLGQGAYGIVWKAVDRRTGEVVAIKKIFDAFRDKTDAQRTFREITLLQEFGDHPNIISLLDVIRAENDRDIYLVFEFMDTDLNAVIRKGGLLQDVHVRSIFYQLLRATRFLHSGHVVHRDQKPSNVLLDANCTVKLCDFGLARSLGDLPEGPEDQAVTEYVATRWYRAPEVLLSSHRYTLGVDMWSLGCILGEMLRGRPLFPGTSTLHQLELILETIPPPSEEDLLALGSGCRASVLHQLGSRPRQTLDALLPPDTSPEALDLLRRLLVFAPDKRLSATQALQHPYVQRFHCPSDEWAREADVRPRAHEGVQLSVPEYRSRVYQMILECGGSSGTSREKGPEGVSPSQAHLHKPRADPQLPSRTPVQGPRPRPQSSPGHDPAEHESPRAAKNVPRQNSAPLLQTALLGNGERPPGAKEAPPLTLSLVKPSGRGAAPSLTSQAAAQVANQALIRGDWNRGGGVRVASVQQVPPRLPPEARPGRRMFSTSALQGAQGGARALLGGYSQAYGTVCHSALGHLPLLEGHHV

[6] = molecular target: Mitogen-activated protein kinase 11 (Homo sapiens) (UniProt Q15759); test: Inhibition of P38beta assessed as residual enzyme activity at 10 uM relative to untreated control; how it was run: as §2
[7] = molecular target: T3, Aurora kinase C (Homo sapiens) (UniProt Q9UQB9); test: Inhibition of AURORA C assessed as residual enzyme activity at 10 uM relative to untreated control; how it was run: as §1
T3 sequence (whole entry): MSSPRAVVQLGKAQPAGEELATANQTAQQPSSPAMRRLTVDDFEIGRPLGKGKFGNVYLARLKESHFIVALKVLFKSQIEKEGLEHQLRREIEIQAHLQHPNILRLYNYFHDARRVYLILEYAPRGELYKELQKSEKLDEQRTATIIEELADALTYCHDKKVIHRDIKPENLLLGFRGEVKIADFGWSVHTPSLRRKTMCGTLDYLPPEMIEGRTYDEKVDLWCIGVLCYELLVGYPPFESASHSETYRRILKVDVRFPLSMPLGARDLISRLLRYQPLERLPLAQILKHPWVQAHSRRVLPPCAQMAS

[8] = molecular target: Serine/threonine-protein kinase Nek6 (Homo sapiens) (UniProt Q9HC98); test: Inhibition of NEK6 assessed as residual enzyme activity at 10 uM relative to untreated control
How it was run: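 Assayed with [γ-33P]ATP at 50 µM and 10 mM Mg acetate in 50 mM Tris/HCl pH 7.5, 0.1 mM EGTA, 0.1% 2-mercaptoethanol, 30 min, 21 °C. Phosphoric acid stop, P81 filter capture. ERK2 and Lck are mouse; AMPK is rat. 10 µM compound; % activity remaining relative to control without inhibitor, duplicates.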

[9] = molecular target: Serine/threonine-protein kinase N2 (Homo sapiens) (UniProt Q16513); test: Inhibition of PRK2 assessed as residual enzyme activity at 10 uM relative to untreated control
How it was run: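 Tris/HCl pH 7.5, EGTA, 2-mercaptoethanol buffer, 30 min, 21 °C, compound at 10 µM. Radioactive phosphate measured on P81 filters. Residual activity as % of uninhibited incubations, duplicates.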

[10] = molecular target: Ribosomal protein S6 kinase alpha-3 (Homo sapiens) (UniProt P51812); test: Inhibition of RSK2 assessed as residual enzyme activity at 10 uM relative to untreated control
[11] = molecular target: Ribosomal protein S6 kinase alpha-5 (Homo sapiens) (UniProt O75582); test: Inhibition of MSK1 assessed as residual enzyme activity at 10 uM relative to untreated control
Ribosomal protein S6 kinase alpha-5 (Homo sapiens), sequence (O75582 whole entry, looked up): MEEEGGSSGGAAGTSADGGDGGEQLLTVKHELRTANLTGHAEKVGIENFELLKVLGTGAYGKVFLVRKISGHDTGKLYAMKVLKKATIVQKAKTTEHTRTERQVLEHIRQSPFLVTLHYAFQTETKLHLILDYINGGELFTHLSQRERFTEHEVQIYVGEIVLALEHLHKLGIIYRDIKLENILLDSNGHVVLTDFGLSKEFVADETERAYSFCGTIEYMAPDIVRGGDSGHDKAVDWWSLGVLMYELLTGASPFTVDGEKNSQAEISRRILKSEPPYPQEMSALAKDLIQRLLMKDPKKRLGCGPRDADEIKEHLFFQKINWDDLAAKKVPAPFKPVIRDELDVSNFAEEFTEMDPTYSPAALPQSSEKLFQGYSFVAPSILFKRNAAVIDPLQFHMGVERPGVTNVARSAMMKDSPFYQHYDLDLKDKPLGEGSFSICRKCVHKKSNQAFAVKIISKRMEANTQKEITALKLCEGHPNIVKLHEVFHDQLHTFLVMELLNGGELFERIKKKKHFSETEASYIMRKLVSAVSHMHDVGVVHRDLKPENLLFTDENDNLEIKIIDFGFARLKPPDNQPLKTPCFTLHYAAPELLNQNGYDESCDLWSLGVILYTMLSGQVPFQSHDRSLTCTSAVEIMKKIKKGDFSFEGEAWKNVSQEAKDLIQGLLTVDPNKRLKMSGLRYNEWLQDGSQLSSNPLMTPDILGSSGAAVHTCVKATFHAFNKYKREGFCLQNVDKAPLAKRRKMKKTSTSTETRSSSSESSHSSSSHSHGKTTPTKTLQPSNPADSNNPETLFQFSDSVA

Ribosomal protein S6 kinase alpha-3 (Homo sapiens), sequence (P51812 whole entry): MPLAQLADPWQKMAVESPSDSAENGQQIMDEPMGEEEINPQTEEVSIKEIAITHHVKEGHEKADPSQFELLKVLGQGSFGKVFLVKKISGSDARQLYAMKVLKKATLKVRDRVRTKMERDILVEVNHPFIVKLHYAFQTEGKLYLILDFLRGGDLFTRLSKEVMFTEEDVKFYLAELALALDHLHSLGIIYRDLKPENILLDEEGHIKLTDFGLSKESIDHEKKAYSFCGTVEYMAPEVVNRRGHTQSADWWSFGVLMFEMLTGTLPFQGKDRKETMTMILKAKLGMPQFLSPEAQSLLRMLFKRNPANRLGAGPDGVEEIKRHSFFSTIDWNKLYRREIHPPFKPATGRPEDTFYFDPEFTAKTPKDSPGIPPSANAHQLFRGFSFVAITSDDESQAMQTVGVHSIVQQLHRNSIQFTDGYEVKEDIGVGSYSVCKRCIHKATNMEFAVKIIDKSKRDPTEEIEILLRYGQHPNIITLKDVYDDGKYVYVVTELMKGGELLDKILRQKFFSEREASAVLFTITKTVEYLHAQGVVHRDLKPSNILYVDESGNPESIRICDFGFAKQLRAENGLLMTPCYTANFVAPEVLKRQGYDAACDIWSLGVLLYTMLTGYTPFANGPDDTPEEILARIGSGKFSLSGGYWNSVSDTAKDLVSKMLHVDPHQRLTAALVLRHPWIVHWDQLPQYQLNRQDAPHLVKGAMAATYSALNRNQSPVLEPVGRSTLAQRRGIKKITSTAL
Serine/threonine-protein kinase PLK1 (Homo sapiens), sequence (P53350 whole entry): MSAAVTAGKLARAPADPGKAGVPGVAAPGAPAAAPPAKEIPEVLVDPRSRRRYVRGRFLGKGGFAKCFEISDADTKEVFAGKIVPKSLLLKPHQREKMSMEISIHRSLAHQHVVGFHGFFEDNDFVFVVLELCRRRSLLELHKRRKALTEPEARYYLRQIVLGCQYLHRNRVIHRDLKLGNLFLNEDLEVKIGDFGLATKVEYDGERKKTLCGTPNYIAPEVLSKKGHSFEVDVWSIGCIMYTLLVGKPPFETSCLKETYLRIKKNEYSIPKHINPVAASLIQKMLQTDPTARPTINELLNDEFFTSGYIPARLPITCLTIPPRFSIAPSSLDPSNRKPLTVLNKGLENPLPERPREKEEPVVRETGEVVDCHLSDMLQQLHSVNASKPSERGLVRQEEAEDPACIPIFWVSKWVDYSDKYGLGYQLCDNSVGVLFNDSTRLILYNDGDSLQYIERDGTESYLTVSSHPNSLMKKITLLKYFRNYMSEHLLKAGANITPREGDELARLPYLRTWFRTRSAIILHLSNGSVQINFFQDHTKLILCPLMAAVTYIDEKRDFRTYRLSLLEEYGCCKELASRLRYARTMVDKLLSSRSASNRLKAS
Serine/threonine-protein kinase Nek6 (Homo sapiens), sequence (Q9HC98 whole entry): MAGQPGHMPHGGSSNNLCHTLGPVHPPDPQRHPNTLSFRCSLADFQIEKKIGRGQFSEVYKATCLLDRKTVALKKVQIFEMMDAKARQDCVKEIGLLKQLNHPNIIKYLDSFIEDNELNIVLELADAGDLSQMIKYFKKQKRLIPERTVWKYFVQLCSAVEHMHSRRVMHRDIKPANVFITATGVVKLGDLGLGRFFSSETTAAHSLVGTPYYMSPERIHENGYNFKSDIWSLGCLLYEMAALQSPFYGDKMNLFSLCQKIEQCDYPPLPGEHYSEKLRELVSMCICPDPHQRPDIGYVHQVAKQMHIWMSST
RAC-alpha serine/threonine-protein kinase (Homo sapiens), sequence (P31749 whole entry): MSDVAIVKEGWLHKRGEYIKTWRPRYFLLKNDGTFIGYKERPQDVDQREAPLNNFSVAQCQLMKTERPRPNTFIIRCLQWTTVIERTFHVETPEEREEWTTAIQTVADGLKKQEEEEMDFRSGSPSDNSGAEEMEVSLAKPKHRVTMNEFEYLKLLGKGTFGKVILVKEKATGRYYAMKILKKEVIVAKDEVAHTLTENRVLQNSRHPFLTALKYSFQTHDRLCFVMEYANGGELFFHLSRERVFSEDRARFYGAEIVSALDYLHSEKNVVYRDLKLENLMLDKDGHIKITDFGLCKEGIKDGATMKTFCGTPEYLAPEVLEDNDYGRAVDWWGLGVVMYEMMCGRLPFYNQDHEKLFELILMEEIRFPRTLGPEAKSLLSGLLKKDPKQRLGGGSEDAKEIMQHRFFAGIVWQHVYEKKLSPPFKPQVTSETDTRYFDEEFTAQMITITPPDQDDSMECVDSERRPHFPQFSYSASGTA
Serine/threonine-protein kinase N2 (Homo sapiens), sequence (Q16513 whole entry, looked up): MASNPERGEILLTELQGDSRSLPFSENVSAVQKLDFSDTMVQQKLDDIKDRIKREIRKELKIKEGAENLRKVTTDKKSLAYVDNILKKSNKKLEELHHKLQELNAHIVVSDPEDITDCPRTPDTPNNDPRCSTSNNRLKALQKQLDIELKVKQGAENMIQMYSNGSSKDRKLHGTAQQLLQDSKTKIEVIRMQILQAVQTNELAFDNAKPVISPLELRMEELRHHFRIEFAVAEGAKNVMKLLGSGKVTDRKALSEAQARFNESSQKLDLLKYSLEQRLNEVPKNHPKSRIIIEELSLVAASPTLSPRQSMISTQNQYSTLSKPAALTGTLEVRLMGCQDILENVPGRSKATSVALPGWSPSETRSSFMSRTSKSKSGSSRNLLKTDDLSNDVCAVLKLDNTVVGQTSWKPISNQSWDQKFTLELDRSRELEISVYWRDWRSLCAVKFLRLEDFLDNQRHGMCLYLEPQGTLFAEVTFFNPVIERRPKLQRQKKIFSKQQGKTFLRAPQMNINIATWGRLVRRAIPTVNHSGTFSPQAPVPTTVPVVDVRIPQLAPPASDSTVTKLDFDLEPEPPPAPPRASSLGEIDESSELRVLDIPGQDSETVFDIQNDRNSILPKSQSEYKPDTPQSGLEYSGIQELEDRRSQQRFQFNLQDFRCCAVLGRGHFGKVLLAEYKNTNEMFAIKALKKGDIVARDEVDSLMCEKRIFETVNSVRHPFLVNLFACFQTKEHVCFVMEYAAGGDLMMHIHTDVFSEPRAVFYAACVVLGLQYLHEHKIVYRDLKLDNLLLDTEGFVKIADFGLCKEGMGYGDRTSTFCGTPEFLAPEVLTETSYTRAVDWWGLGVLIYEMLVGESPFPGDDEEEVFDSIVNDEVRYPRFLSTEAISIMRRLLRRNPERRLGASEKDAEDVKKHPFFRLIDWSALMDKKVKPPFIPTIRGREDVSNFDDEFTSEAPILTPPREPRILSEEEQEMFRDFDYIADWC
Calcium/calmodulin-dependent protein kinase type 1 (Homo sapiens), sequence (Q14012 whole entry, looked up): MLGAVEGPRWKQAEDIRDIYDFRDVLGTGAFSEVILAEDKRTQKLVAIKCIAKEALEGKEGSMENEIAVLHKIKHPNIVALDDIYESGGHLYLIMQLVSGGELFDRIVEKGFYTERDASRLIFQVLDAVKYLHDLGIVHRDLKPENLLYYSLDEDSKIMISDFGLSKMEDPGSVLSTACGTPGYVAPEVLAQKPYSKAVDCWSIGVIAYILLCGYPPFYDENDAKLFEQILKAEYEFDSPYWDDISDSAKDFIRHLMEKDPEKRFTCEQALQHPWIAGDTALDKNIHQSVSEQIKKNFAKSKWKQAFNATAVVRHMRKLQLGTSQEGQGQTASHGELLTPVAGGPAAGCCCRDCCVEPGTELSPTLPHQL
Mitogen-activated protein kinase 11 (Homo sapiens), sequence (Q15759 whole entry): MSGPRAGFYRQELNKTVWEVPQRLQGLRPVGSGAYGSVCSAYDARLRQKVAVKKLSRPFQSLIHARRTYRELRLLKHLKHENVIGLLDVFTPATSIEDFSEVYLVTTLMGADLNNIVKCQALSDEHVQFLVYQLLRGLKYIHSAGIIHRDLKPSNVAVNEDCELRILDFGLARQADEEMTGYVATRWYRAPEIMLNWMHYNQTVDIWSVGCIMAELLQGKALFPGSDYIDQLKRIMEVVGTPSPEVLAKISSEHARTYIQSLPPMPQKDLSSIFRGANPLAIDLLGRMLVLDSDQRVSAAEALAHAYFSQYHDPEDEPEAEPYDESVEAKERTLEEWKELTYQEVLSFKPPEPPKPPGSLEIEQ

| Activity [1] | Activity [2] | Activity [3] | Activity [4] | Activity [6] | Activity [7] | Activity [8] | Activity [9] | Activity [10] | Activity [11] | Structure (SMILES) | Activity [5] |
| --- | --- | --- | --- | --- | --- | --- | --- | --- | --- | --- | --- |
| 120% | 123% | 29% | 111% | 100% | 85% | 90% | 95% | 99% | 90% | c1ccc2c(c1)[nH]c1c2ccc2cc[nH]c21 | 55% |
| 110% | 112% | 80% | 105% | 91% | 99% | 71% | 84% | 107% | 94% | c1ccc2c(c1)[nH]c1c3cc[nH]c3ccc21 | 47% |
| 112% | 101% | 36% | 106% | 96% | 104% | 86% | 101% | 78% | 84% | O=Cc1c[nH]c2ccc3c4ccccc4[nH]c3c12 | 112% |
| 96% | 97% | 71% | 91% | 80% | 79% | 78% | 31% | 77% | 71% | O=Cc1c[nH]c2c1ccc1c3ccccc3[nH]c12 | 20% |

Source: ChEMBL document CHEMBL1154186, “Synthesis, kinase inhibitory potencies, and in vitro antiproliferative evaluation of new Pim kinase inhibitors” (J Med Chem, 2009)
